For one data set, the system named is Leishmania mexicana. The data set can be described thus: Antileishmanial activity against Leishmania mexicana MNYC/BZ/62/M promastigotes after 120 hrs by [3H]thymidine uptake assay. The class given is functional, organism-based. The method, boiled down:
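Promastigotes were seeded at 1.5 x 10^6/ml in triplicate and exposed to 0.01 to 100 µg/ml compound for 72 or 120 h. [3H]thymidine was added for the last 16 h. Percent inhibition = 100 − (cpm treated/cpm untreated × 100). Amphotericin B (0.27–1.6 µM) was the positive control.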

Data set [1] is described as follows: Cytotoxicity against BALB/c mouse T cell after 24 hrs by trypan blue exclusion method. It is filed as cell-based. The note with it: T cells. The method, boiled down: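 BALB/c mouse T lymphocytes at 2 x 10^6/ml were exposed to 0.1, 1, 10 and 50 µg/ml compound for 24 h. Viability was scored by trypan blue exclusion. Results are means ± SEM of three experiments done in duplicate.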

A short description of data set [2]: Selectivity index, ratio of CC50 for mouse T cells to IC50 for Trypanosoma cruzi trypomastigotes. The class given is functional, T-cell. In outline: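 SI = 50% cytotoxic concentration on murine T lymphocytes (24 h, trypan blue exclusion) divided by IC50 against bloodstream trypomastigotes (24 h, Neubauer count of live parasites).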
In data set [3] the test system is Trypanosoma cruzi. Put plainly: Antitrypanosomal activity against Trypanosoma cruzi trypomastigotes after 24 hrs by counting remaining live parasites in a Neubauer chamber.
In data set [4] the test system is Trypanosoma cruzi. Put plainly: Antitrypanosomal activity against Trypanosoma cruzi epimastigotes after 72 hrs by [3H]thymidine uptake assay. The class given is functional, organism-based. In outline:
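Epimastigotes were seeded at 1.5 x 10^6/ml in triplicate with compound up to 100 µg/ml for 72 or 120 h, with [3H]thymidine pulsed for the final 16 h. Inhibition % = 100 − (cpm treated/cpm untreated × 100). Benznidazole (5 to 20 µM) was the positive control. Results are means ± SEM.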

For data set [5], the system named is Trypanosoma cruzi. Put plainly: Antitrypanosomal activity against Trypanosoma cruzi trypomastigotes infected in C3H/HeN mouse assessed survival rate at 1 mg/kg/day, ip treated from day 5 to 10 postinfection measured on 100th day postinfection. It is filed as functional. The note with it: route intraperitoneal. The method, boiled down: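 Male inbred C3H/HeN mice, 6 to 8 weeks old, 27.2 ± 0.9 g, in groups of five, infected ip with 5 x 10^3 bloodstream trypomastigotes. Circulating parasites confirmed on day 5 by microhematocrit. Dosed ip daily, 1 mg/kg/day, on days 5 to 10 postinfection, in 0.1 M PBS pH 7.2; vehicle alone as negative control. Deaths recorded daily; three independent experiments.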

Data set [6] concerns Trypanosoma cruzi. The data set can be described thus: Antitrypanosomal activity against Trypanosoma cruzi trypomastigotes infected in C3H/HeN mouse assessed as reduction in parasitemia at 1 mg/kg/day, ip treated from day 5 to 10 postinfection measured during acute phase of infection relative to control. It is filed as functional. The note with it: route intraperitoneal. The method, boiled down: (§1)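 Male C3H/HeN mice (6–8 weeks, groups of five) were infected ip with 5 x 10^3 bloodstream trypomastigotes, with parasitemia confirmed on day 5 by microhematocrit. Dosing was 1 mg/kg/day ip in 0.1 M PBS pH 7.2 on days 5–10; vehicle served as negative control. Tail blood (5 µl, lysed 1:5 in NH4Cl/Tris) was counted by Neubauer chamber every 2 days. Deaths were recorded daily. Three independent experiments were run.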

Data set [7] deals with Trypanosoma cruzi. Put plainly: Antitrypanosomal activity against Trypanosoma cruzi trypomastigotes infected in C3H/HeN mouse assessed as decrease in parasitemia at 1 mg/kg/day, ip treated from day 5 to 10 postinfection measured on day 16. It is filed as functional, organism-based. In outline:
as §1

Values after ≈ are worked out from the molar mass of the structure shown. Active and inactive are the calls of the source. No cut-off for these calls is given here.

As a reminder, the IC50 is the midpoint of a concentration-inhibition curve. Low readings indicate inhibition by little substance, high ones a need for much substance. As a reminder, the CC50 is the concentration at which the toxic effect on the cells reaches its halfway point. A high value points to better tolerance by the cells. On to `C=C1C(=O)O[C@@H]2C[C@H](C)[C@]3(O)CCC(=O)[C@@]3(C)C[C@H]12` [PERUVIN], for which the half-maximal inhibitory concentration (IC50) in the data set on Leishmania mexicana is 0.39 µg/mL (≈ 1.48 µM); with Trypanosoma cruzi [3] it was 52.8 µg/mL (≈ 200 µM); with Trypanosoma cruzi [4], 1.65 µg/mL (≈ 6.24 µM). In data set [1], this compound yielded a 50% cytotoxic concentration (CC50) at 24 h of 35 µg/mL (≈ 132 µM). Also, the “Selectivity Index” value in data set [2] is 0.7.

For the compound `C=C1C(=O)O[C@@H]2[C@H]1CC[C@H](C)[C@]1(CCC(=O)O1)[C@@]2(C)O` [PSILOSTACHYIN A], the figures for the IC50 in the data set with Leishmania mexicana, with Trypanosoma cruzi [3] and in the data set on Trypanosoma cruzi [4] were 0.12 µg/mL (≈ 0.428 µM), 0.76 µg/mL (≈ 2.71 µM) and 1.22 µg/mL (≈ 4.35 µM), respectively. This compound had a CC50 at 24 h in data set [1] of 25.7 µg/mL (≈ 91.7 µM). In the data set with Trypanosoma cruzi [5], this compound showed an Activity of 100%. Further, in data set [2], the “Selectivity Index” value was found to be 33.8. Further, the “fold change (FC)” value in the data set with Trypanosoma cruzi [6] came to 1.5. For the same compound, the inhibition entry in the data set with Trypanosoma cruzi [7] was “Active”.

The values are drawn from ChEMBL document CHEMBL1275436, “Trypanocidal and leishmanicidal activities of sesquiterpene lactones from Ambrosia tenuifolia Sprengel (Asteraceae)” (Antimicrob Agents Chemother, 2008).
